Compounds with a hit are over-represented: about 2.2% of the library has one in this group of screens.
ASAP1 inh = inhibitors of human ASAP1 ArfGAP activity. Q9ULH1. ASAP1-stimulated ARF1 GTP hydrolysis, GDP FP detection. inhibition, % at 16.5 µM. 360,000 compounds, 0.19% hits; in the data active means inhibition above about 25%;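 further: 0% = vehicle with enzyme and substrate and 100% = no enzyme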
rCAG RNA binder = r(CAG) repeat RNA binding; TO-PRO-1 dye displacement fluorescence; inhibition, % at 3 µM; 370,000 compounds, 1.3% hits; AID 651821;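 active means inhibition above the plate cutoff, the mean of all test compounds on that plate plus 3 SD, cut at about 35% in these data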;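 further: 0% = DMSO alone and 100% = 100 µM mitoxantrone as full dye displacement; higher means more dye released from RNA so lower well fluorescence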
NadD inh = inhibitors of Staphylococcus aureus NadD; purified NadD enzyme, colorimetric absorbance read-out; inhibition, % at 20 µM; 360,000 compounds, 0.78% hits; in the data active means inhibition above about 26%
ARFGAP1 inh = inhibits rat ARF GTPase activating protein 1. 360,000 compounds, 0.26% hits. Arfgap1-stimulated ARF1 GTP hydrolysis, GDP FP detection. AID 651572. inhibition, % at 16.5 µM;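 active means inhibition above a per-plate limit, mean inhibition of low control wells plus 3 SD, cut at about 25% in these data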;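 further: 0% = DMSO wells with enzyme and 100% = wells lacking Arfgap1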
Target sequence (Q62848 1-136 limits assumed): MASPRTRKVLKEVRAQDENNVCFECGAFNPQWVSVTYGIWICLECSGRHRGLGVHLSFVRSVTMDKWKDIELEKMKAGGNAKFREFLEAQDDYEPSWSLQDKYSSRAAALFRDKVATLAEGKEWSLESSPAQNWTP
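Material: truncated rat Arfgap1 GAP domain; Incubation: compound-enzyme preincubation 20 min, reaction 120 min, detection 60 min, 25 °C; Read-out: percent inhibition of Arfgap1-stimulated GTP hydrolysis; Technique: FP, GDP Alexa 633 tracer displaced from anti-GDP antibody, 620/688 nm; Controls: No-Arfgap1 wells (100%) versus DMSO full-reaction wells (0%); Replication: single well per compound.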
rCAG binder conf = r(CAG) RNA repeat binding, confirmation | shares compounds with rCAG RNA binder | TO-PRO-1 dye displacement fluorescence | inhibition, % at 3 µM | 4,300 compounds, 70% hits;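 active means inhibition above a per-plate cutoff, the mean inhibition of sample wells plus 3 SD, cut at about 35% in these data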;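 further: loss of TO-PRO-1 fluorescence as compound displaces dye from 1x1 AA loop RNA; 0% = DMSO only wells and 100% = 100 µM mitoxantrone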
dCAG dye counter = counter-screen for rCAG RNA binders: DNA CAG dye complex inhibitors; shares compounds with rCAG RNA binder; d(CAG) DNA oligo TO-PRO-1 dye displacement, fluorescence; inhibition, % at 3 µM; 4,300 compounds, 94% hits; AID 652068;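 active means inhibition above its plate's cutoff, the mean test-well inhibition plus 3 SD, cut at about 4.8% in these data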;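 further: 0% = DNA dye mix with DMSO and 100% = 100 µM mitoxantrone; hits displace the dye from DNA and so lower well fluorescence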
Starred values were filed as active, the others as inactive; . = no result shown.

SMILES	ASAP1 inh	rCAG RNA binder	NadD inh	ARFGAP1 inh	rCAG binder conf	dCAG dye counter
CC12CCC(O)CC1CCC1C2CCC2(C)C(C(=O)CO)CCC12 (stereo unspecified)	10	-6	-2	-1	.	.
CCOC(=O)[C@]12Cc3cc4ccccc4cc3[C@H]1N(Cc1ccccc1)C(=O)c1cc(OC)ccc12	-7	5	9	-9	.	.
Cc1cc(N2CCNC[C@@H]2C)ccc1N1CCN[C@@H](C)C1	-5	2	.	-8	.	.
CN(C)[C@@H]1C(=O)C(C(N)=O)=C(O)[C@@]2(O)C(=O)C3=C(O)c4c(O)cccc4[C@@](C)(O)C3[C@H](O)C12 (stereo partly specified)	6	55*	20	-3	21	7.5*
CC1(C)CC(=O)CC(C)(C)N1O	-7	-2	-1	1	.	.
CCc1ccc(N2C(=O)NC(=O)/C(=C\C=C\c3ccco3)C2=O)cc1	16	45*	7	17	19	9.3*
COc1ccc(OC)c(N2C(=O)NC(=O)/C(=C\c3ccc([N+](=O)[O-])s3)C2=O)c1	-8	92*	14	-17	74*	34*
O=[N+]([O-])c1cccc(C2N3CCCN23)c1 (stereo unspecified)	-11	-2	-2	14	.	.
C[n+]1c(-c2ccccc2)c2cc(N)ccc2c2ccc(N)cc21	1	41*	19	0	49*	63*
Cc1cc(OCC(=O)NC(Cc2ccc(Cl)cc2)C(=O)O)c2c3c(c(=O)oc2c1)CCCC3 (stereo unspecified)	0	63*	-1	-7	66*	27*
CCOC(=O)[C@]12Cc3cc4ccccc4cc3[C@H]1N(Cc1ccccc1)C(=O)c1ccccc12	5	5	3	1	.	.
Cn1cccc1/C=C1/C(=O)NC(=O)N(Cc2ccc(F)cc2)C1=O	8	41*	-2	6	8	3
CCOc1ccc(N2C(=O)/C(=C\c3cccs3)C(=O)NC2=S)cc1	6	39*	.	7	9	7.3*
COc1ccc(/C=N/N=C(/N)N[N+](=O)[O-])c(OC)c1	0	3	9	-9	.	.
O=C(O)C(Br)Br	3	2	.	-6	.	.

Compound activity as filed in PubChem BioAssay.
